Compound activity: PubChem, Broad Institute
FGF22 binding: binders of recombinant human FGF22 by thermal shift | Q9HCT0 | 1.5% of 340,000 active | SYPRO orange fluorescence; percent of sucrose octasulfate shift, DMSO zero | activity (Tm shift, normalised), % at 9.99 µM;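 active = mean Tm shift, scaled 0 neutral to 100 positive control, at about 1.3% or above, every replicate too, limit read from the data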
Target sequence (Q9HCT0 whole entry, looked up): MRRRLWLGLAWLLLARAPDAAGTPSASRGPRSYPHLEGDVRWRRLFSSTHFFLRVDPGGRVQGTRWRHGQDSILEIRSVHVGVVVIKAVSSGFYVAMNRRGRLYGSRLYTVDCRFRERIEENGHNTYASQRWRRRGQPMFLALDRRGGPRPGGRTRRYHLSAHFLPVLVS
ERAP1 inh: ERAP1 (human) enzyme inhibition. Q9NZ08. recombinant ERAP1, Leu-AMC fluorescence, 60 min. inhibition, % at 10.7 µM. 0.15% of 340,000 active. AID 652197;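 active = mean replicate inhibition of at least 30%, or all replicates individually reaching that 30% level; inactive = mean below 30% and not every replicate reaching it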
PGC1a acetyl inh: modulators of PGC1a acetylation. AID 651687. inhibition, % at 15.6 µM. 0.17% of 350,000 active. U2OS PGC1a acetylation, AlphaScreen anti-acetyl-lysine; with virally co-expressed GCN5 acetyltransferase;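 active = every replicate shows inhibition of at least 40%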
FN deposit inh: fibronectin deposition inhibition; AH1F fibroblasts, Alexa488-fibronectin deposition fluorescence, overnight; inhibition, % at 12.6 µM; 0.086% of 350,000 active; AID 743247;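 active = mean inhibition across replicates of 30% or more, regardless of how many single replicates reach that level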
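Schedule: 1 h cell adhesion before compound, then overnight fibronectin incubation; test system: AH1F fibroblast monolayer depositing Alexa488-labelled fibronectin into matrix; quantity: 10000 AH1F cells per well; probe or stimulus: fluorescent fibronectin at 24 nM final; signal: fluorescence, ex 485 nm, em 525 nm; evaluation: percent inhibition as loss of matrix-bound fibronectin fluorescence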
SIRT5 inh: inhibitors of human sirtuin-5 desuccinylase | Q9NXA8 | Purified SirT5, succinyl-peptide AMC, trypsin-coupled fluorescence | inhibition, % at 15 µM | 1.1% of 330,000 active; in the data active = inhibition above about 15%
Target sequence (Q9NXA8 whole entry, looked up): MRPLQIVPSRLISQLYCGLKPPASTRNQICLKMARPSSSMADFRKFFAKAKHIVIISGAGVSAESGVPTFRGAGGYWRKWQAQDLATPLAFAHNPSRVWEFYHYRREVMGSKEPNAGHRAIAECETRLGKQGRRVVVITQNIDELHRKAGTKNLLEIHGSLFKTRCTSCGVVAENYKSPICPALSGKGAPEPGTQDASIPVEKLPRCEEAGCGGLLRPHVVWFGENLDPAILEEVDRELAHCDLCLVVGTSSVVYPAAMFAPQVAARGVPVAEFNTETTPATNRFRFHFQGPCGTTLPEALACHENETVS
Each line names hits and unclear results; the compound was inactive in the other large screens; ! = not active in a repeat. A selection: hits, their analogues and other compounds. The true share with any hit is near 2.2%.

CC(CN1CCCC1)OC(=O)c1ccccc1Cl (stereo not given)	SIRT5 inh 17.9
COc1ccc(CNC(=O)CCNS(=O)(=O)c2ccc(Cl)cc2)cc1	none
C[C@H](CO)N1C[C@H](C)[C@@H](CN(C)C(=O)Nc2ccccc2)Oc2c(NS(=O)(=O)c3cccs3)cccc2C1=O	SIRT5 inh 24
C[C@H](CO)N1C[C@H](C)[C@H](CN(C)Cc2ccc(C(F)(F)F)cc2)Oc2ccc(NC(=O)C3CCCCC3)cc2C1=O	none (no result: FN deposit inh)
COc1ccc(S(=O)(=O)Nc2ccc3c(c2)CC(=O)N([C@@H](C)CO)C[C@H](C)[C@H](CN(C)Cc2ccc(Oc4ccccc4)cc2)O3)cc1	SIRT5 inh 17.1 (no result: FN deposit inh)
Cc1cc2nc(C(C)(C)C)cc(N)n2n1	none (no result: FN deposit inh)
OC1(C#CCCN2CCCCC2)c2ccccc2-c2ccccc21	FGF22 binding 44
CCOC(=O)c1cc2c(=O)n3ccccc3nc2n(Cc2ccco2)c1=NC(=O)c1ccc(OC)cc1	none
O=C(c1cccnc1)N1CC(=O)N2[C@H](CO)[C@@H](c3ccc(-c4ccccc4F)cc3)[C@H]2C1	none (no result: ERAP1 inh)
O=C(O)[C@@H]1CCCN1C(=O)c1ccccc1N1C(=O)[C@@H]2Cc3c([nH]c4ccccc34)C(c3cccc(Cl)c3)N2C1=O (stereo not given in full)	ERAP1 inh 32.7 (no result: FN deposit inh)
O=C(CN1C(=O)c2ccccc2C1=O)Nc1cc([N+](=O)[O-])ccc1O	FGF22 binding 44 (no result: PGC1a acetyl inh)
COc1ccccc1CNc1nc(NCc2ccccc2)nc2ccsc12	none (no result: FN deposit inh)
O=C(CCCCCCCCC(=O)N/N=C/c1ccco1)N/N=C/c1ccco1	FGF22 binding 43.4 (no result: PGC1a acetyl inh)
CN(C)c1ccc(N=Nc2ccc(C(=O)O)cc2)cc1	none (no result: PGC1a acetyl inh)
CC(=O)N(C)C[C@@H]1Oc2ccc(NS(C)(=O)=O)cc2C(=O)N(C)C[C@@H]1C	none (no result: FGF22 binding, ERAP1 inh, PGC1a acetyl inh, SIRT5 inh)
COc1ccc(CC2(c3ccccc3)NC(=O)NC2=O)cc1 (stereo not given)	FGF22 binding 43.3 (no result: SIRT5 inh)
O=C(Nc1ccc(Cl)cc1)N1C[C@H]2[C@@H](c3ccccc31)[C@@H](CO)N2CC1CCCC1	none
CN(C)C(=O)c1ccc(-c2ccc([C@H]3[C@H](CO)N4CCCCN(CCC(F)(F)F)C[C@@H]34)cc2)cc1	SIRT5 inh 33.1 (no result: FN deposit inh)
O=C(NNc1nc2c(F)cc(F)cc2s1)c1ccccc1	FGF22 binding 43 (no result: PGC1a acetyl inh, FN deposit inh, SIRT5 inh)
C[C@H]1CN([C@@H](C)CO)C(=O)CCCn2cc(nn2)CO[C@H]1CN(C)S(=O)(=O)c1ccc(-n2cccn2)cc1	none
COCC(=O)Nc1ccc2c(c1)C(=O)N(C)C[C@H](OC)[C@H](C)CN(C(=O)C1CCCC1)[C@@H](C)CO2	none
CN(C)CCN(Cc1cccs1)S(=O)(=O)c1csc(C(N)=O)c1	SIRT5 inh 33
CC(C)NC(=O)N(C)C[C@H]1OCc2ccccc2-c2ccccc2C(=O)N([C@@H](C)CO)C[C@@H]1C	none
CCCN(C)C[C@H]1OCCCC[C@H](C)Oc2ccc(NC(=O)CCC(F)(F)F)cc2C(=O)N([C@H](C)CO)C[C@@H]1C	none (no result: FN deposit inh)
CCN1/C(=C\C=C(C(C)=O)C(C)=O)Sc2ccccc21	none (no result: PGC1a acetyl inh)
COc1ccccc1C/C(N)=N/OC(=O)COc1cc(C)cc(C)c1C	FGF22 binding 43.4 (no result: PGC1a acetyl inh)
Cc1noc(C)c1NC(=O)Nc1ccc2c(c1)C(=O)N([C@H](C)CO)C[C@@H](C)[C@@H](CN(C)S(=O)(=O)c1cn(C)cn1)OCCCC[C@H](C)O2	none
CCOc1ccc(C(=O)NC2CCCCCCC2)cc1	none (no result: PGC1a acetyl inh)
C=CCNC(=O)COC(=O)c1ccc(Sc2nncn2C)c([N+](=O)[O-])c1	FGF22 binding 44 (no result: PGC1a acetyl inh)
COc1ccccc1C(=O)Nc1ccc2c(c1)OC[C@@H](C)N(CC1CC1)C[C@@H](C)[C@@H](OC)CN(C)C2=O	none (no result: FGF22 binding, ERAP1 inh, SIRT5 inh)
CCOc1ccc(NC(=O)c2ccc(NC(=S)NC3CC3)cc2)cc1	FGF22 binding 1.9
C[C@@H]1CN([C@@H](C)CO)S(=O)(=O)c2ccc(-c3cccc(F)c3)cc2O[C@@H]1CN(C)S(=O)(=O)c1ccc(F)cc1	SIRT5 inh 17
O=C(C[C@H]1C=C[C@@H](NS(=O)(=O)c2ccccc2)[C@@H](CO)O1)N1CCN(c2ccccc2)CC1	none (no result: FGF22 binding, FN deposit inh)
CC(C)NC(=O)N(C)C[C@@H]1Oc2ccc(NC(=O)Nc3ccc(F)cc3)cc2CC(=O)N([C@@H](C)CO)C[C@@H]1C	none (no result: FN deposit inh)
CCC(=O)N1CCN(c2ccc(NC(=O)c3ccc([N+](=O)[O-])o3)cc2Cl)CC1	FN deposit inh 59.9
Cc1ccc(C(=O)OC(C)CN2CCN(C)CC2)cc1 (stereo not given)	SIRT5 inh 22.1
CNC(=S)Nc1ccc2[nH]c(=O)[nH]c2c1	SIRT5 inh 21
CC(=O)Nc1cccc(NC(=S)Nc2ccc(F)c(Cl)c2)c1	FGF22 binding 1.3
CCCNC(=O)N(C)C[C@@H]1Oc2ncc(-c3ccncc3)cc2C(=O)N([C@H](C)CO)C[C@@H]1C	ERAP1 inh 33!
Cc1cc(C(=O)Nc2cccc3c2O[C@H](CN(C)C(=O)Nc2c(C)noc2C)[C@@H](C)CN([C@@H](C)CO)C3=O)n(C)n1	none
CC1=Nc2ccccc2/C1=C/c1sc(=S)n(-c2cccc(C(=O)O)c2)c1O	SIRT5 inh 17
O=C(Cc1ccc([N+](=O)[O-])cc1)Nc1cc(C(F)(F)F)cc(C(F)(F)F)c1	none
CCN1/C(=C\C(=S)Nc2ccccc2)Sc2ccccc21	FGF22 binding 44.2 (no result: PGC1a acetyl inh)
COc1cccc(NC(=O)COc2coc(CN3CCN(c4ccccc4)CC3)cc2=O)c1	none
COCC(=O)Nc1ccc2c(c1)[C@H]1C[C@H](CC(=O)NCc3ccc(Cl)cc3)O[C@H](CO)[C@H]1O2	none (no result: ERAP1 inh, SIRT5 inh)
Cc1c(Cl)cccc1NS(=O)(=O)c1ccc2c(c1)C1C=CCC1C(c1ccc(C(=O)O)cc1)N2 (stereo not given)	PGC1a acetyl inh 107.4 (no result: FGF22 binding, ERAP1 inh, FN deposit inh, SIRT5 inh)
COc1ccc(CNC(=O)C[C@H]2C=C[C@@H](NC(=O)CN(C)C)[C@@H](CO)O2)cc1	none (no result: FN deposit inh)
CCCCOP(=O)(c1ccc(N(C)C)cc1)C(O)c1cc(OC)c(OC)c(OC)c1 (stereo not given)	none (no result: ERAP1 inh, SIRT5 inh)
CN(C)/C=C(\C#N)C(=O)N/N=C/c1ccc(F)cc1	none (no result: PGC1a acetyl inh)
Cc1noc(C)c1S(=O)(=O)N(C)C[C@@H]1OCCCC[C@@H](C)Oc2ccc(NC(=O)Nc3cccc4ccccc34)cc2C(=O)N([C@H](C)CO)C[C@@H]1C	SIRT5 inh 20.5 (no result: FN deposit inh)
O=C(Nc1ccccc1)[C@@H]1[C@@H](CO)[C@@H]2Cn3c(cccc3=O)[C@@H]2N1CC1CC1	SIRT5 inh 16 (no result: PGC1a acetyl inh, FN deposit inh)
COCCN(C(=O)/C=C/c1cccc([N+](=O)[O-])c1)c1c(N)n(Cc2ccccc2)c(=O)[nH]c1=O	none
N/C(=N\OC(=O)c1cccc(Cl)c1)c1ccncc1	FGF22 binding 45 (no result: PGC1a acetyl inh)
O=C(NCC1CC1)[C@H]1[C@H](CO)[C@H]2Cn3c(cccc3=O)[C@H]2N1CCC(F)(F)F	none (no result: FN deposit inh)
COC(=O)c1c(C)[nH]c(O)c1C=Nc1ccc(Oc2ccccc2)cc1	FGF22 binding 43.6 (no result: PGC1a acetyl inh)
